Test results published in ChEMBL document CHEMBL1152210, “Synthesis and biological evaluation of alkoxycoumarins as novel nematicidal constituents” (Bioorg Med Chem Lett, 2008).
The source made the active and inactive calls. The rule behind the calls is not given here.

Key:
[1] = system: Bursaphelenchus xylophilus; test: Nematicidal activity against Bursaphelenchus xylophilus measured per cotton ball after 4 days by serial dilution method; assay type: functional
Outline: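 Cotton ball (5 mm), loaded with test compound or solvent and vacuum-dried, set on 4-day Botrytis cinerea mycelia grown on Czapek-Dox agar at 21 °C. 100 µl B. xylophilus suspension (ca. 15,000/ml in distilled water) injected into the ball; dish held at 26 °C for 4 days. Mycelial consumption scored; MED is the lowest active dose by serial dilution, top dose 160 µg/ball. Survival confirmed by methylene blue staining.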

Oryzias latipes = test: Toxicity in Oryzias latipes after 24 hrs by serial dilution method; assay type: organism-based; settings: in vivo
Artemia salina = test: Toxicity in Artemia salina after 24 hrs by serial dilution method; assay type: organism-based; settings: in vivo

Row | Compound | Activity [1] | LC100 (Oryzias latipes) | MED [1] | LC100 (Artemia salina) | LC50 (Oryzias latipes) | LC50 (Artemia salina)
1 | O=C(O)/C=C/c1ccccc1O | inactive | – | – | – | – | –
2 | COc1ccc2ccc(=O)oc2c1 [HERNIARIN] | – | 75 ppm | 40 µg | 80 ppm | – | –
3 | COc1cccc2ccc(=O)oc12 | – | > 100 ppm | 80 µg | > 80 ppm | 100 ppm | > 80 ppm
4 | COc1ccc2oc(=O)ccc2c1 | – | 100 ppm | 80 µg | > 80 ppm | 75 ppm | > 80 ppm
5 | O=c1ccc2ccccc2o1 [COUMARIN] | – | 50 ppm | 80 µg | > 80 ppm | 38 ppm | > 80 ppm
6 | COc1cc(=O)oc2ccccc12 | inactive | 100 ppm | – | > 80 ppm | 75 ppm | 60 ppm
7 | O=c1ccc2c(O)cccc2o1 | inactive | – | – | – | – | –
8 | CCOc1cccc2oc(=O)ccc12 | – | 100 ppm | 10 µg | > 80 ppm | 75 ppm | > 80 ppm
9 | CCCOc1cccc2oc(=O)ccc12 | – | – | 20 µg | – | – | –
10 | COc1cc2ccccc2oc1=O | – | > 100 ppm | 80 µg | > 80 ppm | > 100 ppm | > 80 ppm
11 | CCCCCCCCCc1cccc(O)c1 | – | 10 ppm | 2.5 µg | 1.3 ppm | 7.5 ppm | 0.6 ppm
12 | CCCCCCCCCCCc1cccc(O)c1 | – | 5 ppm | 5 µg | 1.3 ppm | 3.8 ppm | 1 ppm
13 | C=CCOc1cccc2oc(=O)ccc12 | inactive | – | – | – | – | –
14 | C/C1=C\C[C@@H]2C[C@@H](C[C@]3(CC[C@H](C)[C@@H](C)O3)O2)OC(=O)[C@@H]2CC[C@@H](O)[C@H]3OC/C(=C\C=C\[C@H](C)C1)[C@]32O [MILBEMECTIN] | – | 0.25 ppm | 0.6 µg | 0.6 ppm | 0.06 ppm | 0.1 ppm
15 | COc1cc(OC)c2ccc(=O)oc2c1 [CITROPTEN] | – | – | 20 µg | – | – | –
16 | CCCCOc1cccc2oc(=O)ccc12 | – | – | 40 µg | – | – | –
17 | CCCCCCCCOc1cccc2oc(=O)ccc12 | – | – | 40 µg | – | – | –
18 | COc1cccc2oc(=O)ccc12 | – | 50 ppm | 20 µg | 20 ppm | 38 ppm | 30 ppm
19 | O=c1ccc2c(OCc3ccccc3)cccc2o1 | – | – | 80 µg | – | – | –
20 | CCCCCOc1cccc2oc(=O)ccc12 | – | – | 40 µg | – | – | –
